Most compounds without a hit are left out; they make up all but 1.3% or so of the library.
Tb hexokinase – Trypanosoma brucei hexokinase 1 inhibitors, primary screen, biochemical, G6PDH-coupled NADH absorbance, MLSCN library. inhibition, % at 10 µM. actives 0.11% (n = 220,000). hexokinase 1 [Trypanosoma brucei]. recombinant TbHK1, G6PDH-coupled NADH A340;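 active = inhibition of 50% or more in the single-dose primary screen; inactive = inhibition below 50%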
Calb biofilm kill – clotrimazole potentiators killing C. albicans biofilm, primary screen, 4-compound mixtures; inhibition, % at 7.6 µM; C. albicans biofilm persisters + clotrimazole, fluorescence viability; primary screen in compound mixtures of four per well; actives 0.02% (n = 120,000); AID 1242, 2008;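 active = inhibition above 30.3% in the primary screen of four-compound pools, then above 30% when the compound was retested; inconclusive = passed the primary limit but could not be retested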;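 also: compounds exposed to preformed 24 h biofilms for 48 h; 0% = untreated biofilm control and 100% = clotrimazole plus chlorhexidine kill blank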
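Test system: C. albicans biofilms. Buffer or medium: RPMI/MOPS medium, pH 7.0. Timing: 48 h compound exposure at 37 °C. Technique: Alamar Blue fluorescence. Evaluation: percent inhibition of biofilm viability.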
S1P4 antagonist – S1P4 receptor antagonists, primary screen, cell-based | S1P4-expressing cells, antagonist mode, reporter read-out | inhibition, % at 4.98 µM | actives 0.26% (n = 220,000) | AID 1510, 2009; in the data active = inhibition above about 29%;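 also: 0% = wells stimulated with agonist and 100% = vehicle wells without agonist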
Target sequence (O95977 whole entry, looked up): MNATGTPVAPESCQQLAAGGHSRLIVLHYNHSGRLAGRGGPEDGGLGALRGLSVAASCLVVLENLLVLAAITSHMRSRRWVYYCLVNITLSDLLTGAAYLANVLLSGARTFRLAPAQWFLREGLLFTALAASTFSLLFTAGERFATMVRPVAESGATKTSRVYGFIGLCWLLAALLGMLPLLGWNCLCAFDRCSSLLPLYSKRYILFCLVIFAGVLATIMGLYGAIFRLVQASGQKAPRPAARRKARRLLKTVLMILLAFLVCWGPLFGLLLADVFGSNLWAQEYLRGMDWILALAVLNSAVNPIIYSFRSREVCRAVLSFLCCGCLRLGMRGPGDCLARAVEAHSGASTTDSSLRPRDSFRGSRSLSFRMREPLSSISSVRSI
Dynein cargo inh – inhibitors of GR-EGFP nuclear translocation, primary screen, dynein cargo transport inhibitor project, imaging, high-content, 3617.4 mouse cells; test concentration mostly 20 µM; stimulated with dexamethasone, 1 µM; active compounds read low; z-score, hits read low; actives 0.47% (n = 220,000); AID 1381, 2008;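 active = plate z-score of nuclear minus cytoplasmic receptor signal below a set negative limit, without overly bright fluorescence or cell loss, cut at about -3.5 in these data, passing the limit was not always enough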;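 also: z-score of nuclear minus cytoplasmic ring GR-EGFP intensity difference per well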
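medium = tetracycline-free induction medium containing charcoal-stripped FBS | also added = 1.0 µM final dexamethasone stimulus | schedule = 48 h induction, 1 h compound, 30 min dex at 37 °C | technique = fixed, Hoechst-stained cells imaged at 10x for EGFP | measure = GR-EGFP nuclear translocation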
S1P4 ag – S1P4 receptor agonists, primary screen, cell-based; Sphingosine 1-phosphate receptor 4 (Homo sapiens), O95977; S1P4-expressing cell line, agonist reporter assay; activation, % at 4.98 µM; actives 0.35% (n = 220,000); in the data active = activation above about 11%;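 also: 0% = DMSO vehicle and 100% = reference agonist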
S1P3 antag – S1P3 receptor antagonists, primary screen, cell-based; actives 0.27% (n = 170,000); inhibition, % at 4.98 µM; CHO S1P3 NFAT-BLA reporter, FRET fluorescence, antagonist mode; Sphingosine 1-phosphate receptor 3 (Homo sapiens), Q99500;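 active = inhibition above the plate cutoff, the mean inhibition of test wells on that plate plus 3 SD, cut at about 28% in these data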;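 also: cells challenged with S1P at its EC80 of 0.8 µM; blue over green emission ratio from cleaved BLA substrate after 4 h stimulation; 0% = S1P-stimulated wells and 100% = unstimulated DMSO-only wells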
Dynein inh conf – dynein cargo transport inhibitors, GR-EGFP translocation, confirmation, imaging, high-content imaging, GR-EGFP cells; calls only at 20 µM; AID 463116, 2010; shares compounds with Dynein cargo inh; actives 69% (n = 1,000); 3617.4 GR-EGFP nuclear translocation imaging, dexamethasone-induced;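 active = inhibition of receptor movement into the nucleus at or above a set limit in both runs, with normal cell brightness and cell count; inconclusive = limit reached in only one run, brightness and count normal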;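 also: dexamethasone at 1 µM final in well for 30 min; nuclear minus cytoplasmic GR-EGFP mean intensity difference in channel 2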
Active calls of the source: *; i = inactive; ? = inconclusive; . = not tested or not shown; + = active, no number.

SMILES	Tb hexokinase	Calb biofilm kill	S1P4 antagonist	Dynein cargo inh	S1P4 ag	S1P3 antag	Dynein inh conf
Cn1c(=O)oc2cc(S(=O)(=O)N3CCC(C(=O)NCc4ccc(F)cc4)CC3)ccc21	-4	.	-9	-0.76	-2	.	.
CCCCN(C)C1=CC2=CC(=C(C#N)C#N)CCC2CC1 (stereo not given)	21	25	-6	-8.1*	1	1	+
Cc1ccc(S(=O)(=O)N2CCCC2)cc1[N+](=O)[O-]	26	3	-20	0.59	-1	2	.
COCCCNc1nc2c(-c3ccc(Cl)cc3)nnn2c2ccccc12	-9	19	-5	-4.2*	2	-16	i
CCCc1cc(NC(=O)CCl)n(-c2ccccc2)n1	2	10	3	-4*	0	1	+
O=C(CCl)Nc1ccc(-c2ccccc2)cc1	-3	6	-3	-5.4*	-2	-16	+
N#Cc1cc(-c2ccccc2)nc(Oc2ccc(Cl)cc2)n1	38	8	-15	-4.3*	-2	2	+
Cc1nc2ccccc2n1CC(=O)N1CC(=O)Nc2ccccc21	1	.	-4	0.2	-4	-6	.
CCC(C)(C)c1ccc(OCCCC[n+]2cccc(C)c2C)c(C(C)(C)CC)c1	28	18	-3	-5.2*	0	-14	i
O=C1CCC/C(=N/NC(=O)c2sc3ccccc3c2Cl)C1	-47	16	-3	-0.14	0	-2	.
CCc1nc2ccccc2c(C(=O)OCC(=O)NC(=O)c2cccn2C)c1C	-3	20	-10	-0.052	-1	1	.
Cn1c(=O)oc2cc(S(=O)(=O)Nc3ccc4c(c3)OCCO4)ccc21	1	.	1	-4.3	-1	-6	i
CCN(CC)c1ccc(N=Cc2ccc([N+](=O)[O-])o2)cc1	-3	16	-1	-3.8*	0	-28	?
O=C(CCl)Nc1cccc(S(=O)(=O)NC2=NCCC2)c1	-11	18	20	-0.81	1	-20	.
O=C1C=CC(=O)N1CCNc1ncc(C(F)(F)F)cc1Cl	9	9	29	-5.5*	-1	-30	+
CCCc1ccc(/C=C2\C(=O)c3ccccc3C(O)=C2C(=O)OCC)cc1	9	.	8	-3.5*	0	.	?
N#Cc1ccccc1Cn1cc(/C=C/[N+](=O)[O-])c2ccccc21	-7	9	-15	-4.7*	1	5	+
CCCCC1OC2(C)OC(=N)C1(C#N)C(C#N)(C#N)C2c1ccccc1 (stereo not given)	0	9	-4	-4.5*	3	-12	+
CC(/C=N/n1c(COc2ccccc2)n[nH]c1=S)=C\c1ccco1	3	17	13	-4*	-1	-1	i
CN(C)CC(C(=O)c1ccccc1)c1ccccc1 (stereo not given)	0	.	21	-3.7*	-1	25	+
CCOC(=O)C1=C(Cc2ccc(OC)cc2)C(=O)c2ccccc2C1=O	28	.	14	-6.1	-2	.	+
CCOC(=O)C(=Cc1ccc(OCc2ccc([N+](=O)[O-])cc2)c(OC)c1)C(=O)OCC	7	.	5	-4.1*	-5	.	+
CC(C)(C)C(=O)/C(=C/c1ccncc1)n1cncn1	3	15	-6	-5.1*	-2	5	+
COc1cc(C(Nc2ccccn2)c2ccc3ccc(C)nc3c2O)cc(OC)c1O (stereo not given)	-4	.	13	-3.6*	3	12	+
COc1ccc(N2C(=O)CC(Sc3ncn[nH]3)C2=O)c(OC)c1 (stereo not given)	-1	.	2	-4*	-1	19	+
SMILES	Tb hexokinase	Calb biofilm kill	S1P4 antagonist	Dynein cargo inh	S1P4 ag	S1P3 antag	Dynein inh conf
CC(C)N1C(=O)CCC1C(=O)NCc1cccs1 (stereo not given)	2	13	-17	-0.25	2	-4	.
O=C(/C=C/c1cccc([N+](=O)[O-])c1)N1CCOCC1	34	0	-24	-0.047	1	8	.
Oc1ccc2ccccc2c1N=Nc1ccccc1F	-6	9	1	-0.63	1	-10	.
CCCC(=O)OCCNc1cc(SCCC(=O)OC)c2nonc2c1[N+](=O)[O-]	-14	11	-29	-4.5*	-3	-10	+
Nc1nc(SCC(=O)Nc2ccc([N+](=O)[O-])cc2Br)n[nH]1	-10	11	7	-0.24	1	0	.
COC(=O)CCCNC(=O)c1ccccn1	-5	14	11	-0.37	-1	-14	.
Cc1ccc(S(=O)(=O)Oc2ccccc2/C=N/NC(N)=S)cc1	-12	.	8	-0.29	-2	.	.
O=C(NC(=S)Nc1cc(C(F)(F)F)ccc1N1CCOCC1)c1ccco1	-15	7	7	1.4	-2	-6	.
CCOCCCNC(=O)C(NC(=O)c1ccc(NC(C)=O)cc1)c1ccc(C)cc1 (stereo not given)	-4	17	-13	-0.65	0	-23	.
N#CC(C#N)=C1C=C2C=C(N3CCCCC3)CCC2CC1 (stereo not given)	1	8	-15	-7.3*	0	17	+
CCN1C/C(=C/c2cccc([N+](=O)[O-])c2)C(=O)/C(=C/c2cccc([N+](=O)[O-])c2)C1	-7	16	-15	-4*	1	6	+
O=C(/C=C/c1cccc([N+](=O)[O-])c1)n1cnc2ccccc21	-5	3	12	-5.1*	0	-11	+
COc1cc(C2Oc3ccccc3C=C2[N+](=O)[O-])cc(OC)c1OC (stereo not given)	-11	13	-3	-5.6*	1	-9	+
Cc1cc2oc(C(=O)Nc3cccnc3)c(C)c2cc1C	3	.	-2	0.11	0	-21	.
O=C(NC(=S)Nc1ccc(-c2ccc(CO)o2)cc1)c1cccs1	6	27	-4	-6.6*	-2	-3	i
Cc1cc(C(C)(C)C)ccc1OCCCCN1CCCC1	12	8	-10	-0.69	0	-3	.
COCCCNC(=O)C(=O)C1C(=O)Nc2ccccc21 (stereo not given)	-14	18	-16	-0.33	0	-5	.
CCN(CC)C(=O)C1CCCN(Cc2ccc(N(C)C)cc2)C1 (stereo not given)	.	10	.	.	.	34	.
CC1(C)COC(/C=C/c2ccc([N+](=O)[O-])cc2)=N1	-18	19	-15	-4.1*	-1	9	+
CN(C)c1ccc(/C=C/C(=O)c2cccc(Br)c2)cc1	-1	.	19	-13	2	.	+
